Measurements as given in ChEMBL document CHEMBL2157922, “Synthesis and antifungal activity of diverse C-2 pyridinyl and pyridinylvinyl substituted quinolines” (2012).
Converted amounts (≈) assume the structure as drawn.

What was measured:
Candida albicans [1] = assay: Antifungal activity against Candida albicans ATCC 10231 at 31.2 ug/ml after 24 hrs; type: functional; details: ATCC 10231, 24 h
Outline: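 C. albicans was grown in 96-well RPMI-1640 broth microdilution with compound wells diluted from DMSO stocks. Growth wells with matched DMSO and sterility wells were included. After 24 h at 30 °C in a moist, dark chamber, OD405 was read. % inhibition = 100 − (CTW − SCW)/(GCW − SCW) OD, done in duplicate.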

Saccharomyces cerevisiae = assay: Antifungal activity against Saccharomyces cerevisiae ATCC 9763 after 48 hrs by broth microdilution technique; type: functional; details: ATCC 9763, 48 h
Outline: (§1)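 Yeasts were tested by CLSI broth microdilution in RPMI-1640 buffered to pH 7.0 with MOPS, with compound from 250 down to 0.98 in DMSO stocks. Trays were held at 30 °C in a moist, dark chamber. MIC100, the lowest concentration giving total visual inhibition against the growth control, was read by eye at 48 h.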

Candida albicans [2] = assay: Antifungal activity against Candida albicans ATCC 10231 after 48 hrs by broth microdilution technique; type: functional; details: ATCC 10231, 48 h; outline: as §1
Candida albicans [3] = assay: Antifungal activity against Candida albicans CCC 126 after 48 hrs by broth microdilution technique; type: functional; details: CCC 126, 48 h
Cryptococcus neoformans [4] = assay: Antifungal activity against Cryptococcus neoformans IM 983040 after 48 hrs by broth microdilution technique; type: functional; details: IM 983040, 48 h
Outline: (§2)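 C. neoformans was tested by 96-well RPMI-1640 microdilution, with DMSO-matched growth and sterility control wells. Plates were incubated 48 h at 30 °C in a moist, dark chamber and read at OD405. % inhibition = 100 − (CTW − SCW)/(GCW − SCW), in duplicate. For the clinical isolates, MIC80 and MIC50 are the lowest concentrations giving 80% and 50% inhibition.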

Aspergillus flavus = assay: Antifungal activity against Aspergillus flavus ATCC 9170 after 48 hrs by broth microdilution technique; type: functional; details: ATCC 9170, 48 h
Outline: (§3)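 Moulds and dermatophytes were run by CLSI broth microdilution in MOPS-buffered RPMI-1640 at pH 7.0. Aspergillus was incubated at 30 °C and dermatophytes at 28–30 °C, in a moist, dark chamber. MIC100, the lowest concentration with no visible growth, was read visually at a time set by growth of the control fungus.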

Cryptococcus neoformans [5] = assay: Antifungal activity against Cryptococcus neoformans ATCC 32264 at 31.2 ug/ml after 48 hrs; type: functional; details: ATCC 32264, 48 h; outline: as §2
Candida albicans [6] = assay: Antifungal activity against Candida albicans CCC 125 after 48 hrs by broth microdilution technique; type: functional; details: CCC 125, 48 h
Cryptococcus neoformans [7] = assay: Antifungal activity against Cryptococcus neoformans IM 972724 after 48 hrs by broth microdilution technique; type: functional; details: IM 972724, 48 h; outline: as §2
[8] = system: Trichophyton mentagrophytes; assay: Antifungal activity against Trichophyton mentagrophytes ATCC 9972 after 48 hrs by broth microdilution technique; type: functional; details: ATCC 9972, 48 h; outline: as §3
Cryptococcus neoformans [9] = assay: Antifungal activity against Cryptococcus neoformans IM 00319 after 48 hrs by broth microdilution technique; type: functional; details: IM 00319, 48 h; outline: as §2
Cryptococcus neoformans [10] = assay: Antifungal activity against Cryptococcus neoformans IM 042074 after 48 hrs by broth microdilution technique; type: functional; details: IM 042074, 48 h; outline: as §2
Candida albicans [11] = assay: Antifungal activity against Candida albicans CCC 128 after 48 hrs by broth microdilution technique; type: functional; details: CCC 128, 48 h
Candida albicans [12] = assay: Antifungal activity against Candida albicans CCC 127 after 48 hrs by broth microdilution technique; type: functional; details: CCC 127, 48 h
Nannizzia gypsea = assay: Antifungal activity against Microsporum gypseum CCC 115 after 48 hrs by broth microdilution technique; type: functional; details: CCC 115, 48 h; outline: as §3
Cryptococcus neoformans [13] = assay: Antifungal activity against Cryptococcus neoformans IM 983036 after 48 hrs by broth microdilution technique; type: functional; details: IM 983036, 48 h; outline: as §2
Aspergillus niger = assay: Antifungal activity against Aspergillus niger ATCC 9029 after 48 hrs by broth microdilution technique; type: functional; details: ATCC 9029, 48 h; outline: as §3
Candida albicans [14] = assay: Antifungal activity against Candida albicans CCC 130 after 48 hrs by broth microdilution technique; type: functional; details: CCC 130, 48 h
Candida parapsilosis = assay: Antifungal activity against Candida parapsilosis CCC 124 after 48 hrs by broth microdilution technique; type: functional; details: Lodderomyces parapsilosis, CCC 124, 48 h
Candida albicans [15] = assay: Antifungal activity against Candida albicans CCC 129 after 48 hrs by broth microdilution technique; type: functional; details: CCC 129, 48 h
Cryptococcus neoformans [16] = assay: Antifungal activity against Cryptococcus neoformans ATCC 32264 after 48 hrs by broth microdilution technique; type: functional; details: ATCC 32264, 48 h; outline: as §1
Nakaseomyces glabratus = assay: Antifungal activity against Candida glabrata CCC 115 after 48 hrs by broth microdilution technique; type: functional; details: CCC 115, 48 h
Candida tropicalis = assay: Antifungal activity against Candida tropicalis CCC 131 after 48 hrs by broth microdilution technique; type: functional; details: CCC 131, 48 h
Pichia kudriavzevii = assay: Antifungal activity against Candida krusei CCC 117 after 48 hrs by broth microdilution technique; type: functional; details: CCC 117, 48 h
Candida albicans [17] = assay: Antifungal activity against Candida albicans CCC 130 after 24 hrs by broth microdilution technique; details: CCC 130, 24 h
Cryptococcus neoformans [18] = assay: Antifungal activity against Cryptococcus neoformans IM 972751 after 48 hrs by broth microdilution technique; type: functional; details: IM 972751, 48 h; outline: as §2
Aspergillus fumigatus = assay: Antifungal activity against Aspergillus fumigatus ATCC 26934 after 48 hrs by broth microdilution technique; type: functional; details: ATCC 26934, 48 h; outline: as §3
Trichophyton rubrum = assay: Antifungal activity against Trichophyton rubrum CCC 113 after 48 hrs by broth microdilution technique; type: functional; details: CCC 113, 48 h

MIC (Saccharomyces cerevisiae): 250 µg/mL (≈ 999 µM) | MIC (Candida albicans [2]): 125 µg/mL (≈ 499 µM) | MIC50 (Candida albicans [2]): 15.6 µg/mL (≈ 62.3 µM) | MIC80 (Candida albicans [2]): 31.2 µg/mL (≈ 125 µM) | MIC50 (Candida albicans [3]): 62.5 µg/mL (≈ 250 µM) | MIC80 (Candida albicans [3]): 62.5 µg/mL (≈ 250 µM) | MIC50 (Cryptococcus neoformans [4]): 31.2 µg/mL (≈ 125 µM) | MIC80 (Cryptococcus neoformans [4]): 62.5 µg/mL (≈ 250 µM) | MIC (Aspergillus flavus): 250 µg/mL (≈ 999 µM) | MIC50 (Candida albicans [6]): 15.6 µg/mL (≈ 62.3 µM) | MIC80 (Candida albicans [6]): 31.2 µg/mL (≈ 125 µM) | MIC50 (Cryptococcus neoformans [7]): 31.2 µg/mL (≈ 125 µM) | MIC80 (Cryptococcus neoformans [7]): 62.5 µg/mL (≈ 250 µM) | MIC [8]: 125 µg/mL (≈ 499 µM) | MIC50 (Cryptococcus neoformans [9]): 15.6 µg/mL (≈ 62.3 µM) | MIC80 (Cryptococcus neoformans [9]): 62.5 µg/mL (≈ 250 µM) | MIC50 (Cryptococcus neoformans [10]): 15.6 µg/mL (≈ 62.3 µM) | MIC80 (Cryptococcus neoformans [10]): 62.5 µg/mL (≈ 250 µM) | MIC50 (Candida albicans [11]): 31.2 µg/mL (≈ 125 µM) | MIC80 (Candida albicans [11]): 62.5 µg/mL (≈ 250 µM) | MIC50 (Candida albicans [12]): 31.2 µg/mL (≈ 125 µM) | MIC80 (Candida albicans [12]): 62.5 µg/mL (≈ 250 µM) | MIC (Nannizzia gypsea): 125 µg/mL (≈ 499 µM) | MIC50 (Cryptococcus neoformans [13]): 31.2 µg/mL (≈ 125 µM) | MIC80 (Cryptococcus neoformans [13]): 62.5 µg/mL (≈ 250 µM) | MIC (Aspergillus niger): > 250 µg/mL | MIC80 (Candida albicans [14]): 31.2 µg/mL (≈ 125 µM) | MIC50 (Candida parapsilosis): 7.8 µg/mL (≈ 31.2 µM) | MIC80 (Candida parapsilosis): 15.6 µg/mL (≈ 62.3 µM) | MIC50 (Candida albicans [15]): 31.2 µg/mL (≈ 125 µM) | MIC80 (Candida albicans [15]): 62.5 µg/mL (≈ 250 µM) | MIC (Cryptococcus neoformans [16]): 125 µg/mL (≈ 499 µM) | MIC50 (Cryptococcus neoformans [16]): 15.6 µg/mL (≈ 62.3 µM) | MIC80 (Cryptococcus neoformans [16]): 31.2 µg/mL (≈ 125 µM) | MIC50 (Nakaseomyces glabratus): 15.6 µg/mL (≈ 62.3 µM) | MIC80 (Nakaseomyces glabratus): 31.2 µg/mL (≈ 125 µM) | MIC50 (Candida tropicalis): 62.5 µg/mL (≈ 250 µM) | MIC80 (Candida tropicalis): 125 µg/mL (≈ 499 µM) | MIC50 (Pichia kudriavzevii): 15.6 µg/mL (≈ 62.3 µM) | MIC80 (Pichia kudriavzevii): 31.2 µg/mL (≈ 125 µM) | MIC50 (Candida albicans [17]): 15.6 µg/mL (≈ 62.3 µM) | MIC50 (Cryptococcus neoformans [18]): 15.6 µg/mL (≈ 62.3 µM) | MIC80 (Cryptococcus neoformans [18]): 31.2 µg/mL (≈ 125 µM) | MIC (Aspergillus fumigatus): 250 µg/mL (≈ 999 µM) | MIC (Trichophyton rubrum): 125 µg/mL (≈ 499 µM)
Structure (SMILES): Fc1ccc2nc(/C=C/c3ccccn3)ccc2c1
inhibition at 31.2 µg/mL (Candida albicans [1]): 80% | MFC (Saccharomyces cerevisiae): > 250 µg/mL | MFC (Candida albicans [2]): > 250 µg/mL | MFC (Aspergillus flavus): > 250 µg/mL | inhibition at 31.2 µg/mL (Cryptococcus neoformans [5]): 80% | MFC [8]: > 250 µg/mL | MFC (Nannizzia gypsea): > 250 µg/mL | MFC (Cryptococcus neoformans [16]): > 250 µg/mL | MFC (Aspergillus fumigatus): > 250 µg/mL | MFC (Trichophyton rubrum): > 250 µg/mL
